# Target: T1, Opioid receptor (Mus musculus) (UniProt P42866+P32300+P33534)
# Assay: (§1) Inhibition of [3H]dihydromorphine binding to mouse brain membranes as percentage of Opioid receptor occupancy
# Conditions: not given
# T1 sequence (P32300 whole entry, looked up): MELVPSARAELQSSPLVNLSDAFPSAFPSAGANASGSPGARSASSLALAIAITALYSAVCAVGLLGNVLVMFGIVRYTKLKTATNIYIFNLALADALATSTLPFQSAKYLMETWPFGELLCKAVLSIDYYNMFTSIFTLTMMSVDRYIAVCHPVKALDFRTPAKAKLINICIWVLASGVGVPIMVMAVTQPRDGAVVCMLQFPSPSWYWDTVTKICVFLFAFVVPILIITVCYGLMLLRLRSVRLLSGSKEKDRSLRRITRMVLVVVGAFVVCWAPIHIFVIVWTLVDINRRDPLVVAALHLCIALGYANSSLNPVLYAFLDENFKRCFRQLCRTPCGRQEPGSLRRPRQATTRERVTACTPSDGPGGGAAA
# T1 sequence (P33534 whole entry, looked up): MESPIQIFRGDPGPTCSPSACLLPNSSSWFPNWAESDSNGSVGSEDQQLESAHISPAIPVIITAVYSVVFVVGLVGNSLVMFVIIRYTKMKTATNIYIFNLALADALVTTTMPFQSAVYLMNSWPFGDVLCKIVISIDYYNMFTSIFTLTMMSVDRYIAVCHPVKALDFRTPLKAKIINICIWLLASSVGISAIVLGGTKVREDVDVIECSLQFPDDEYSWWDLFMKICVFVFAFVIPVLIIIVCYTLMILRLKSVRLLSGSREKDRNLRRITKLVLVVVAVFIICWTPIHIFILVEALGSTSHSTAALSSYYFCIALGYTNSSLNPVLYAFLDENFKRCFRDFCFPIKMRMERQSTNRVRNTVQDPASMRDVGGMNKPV
# T1 sequence (P42866 whole entry, looked up): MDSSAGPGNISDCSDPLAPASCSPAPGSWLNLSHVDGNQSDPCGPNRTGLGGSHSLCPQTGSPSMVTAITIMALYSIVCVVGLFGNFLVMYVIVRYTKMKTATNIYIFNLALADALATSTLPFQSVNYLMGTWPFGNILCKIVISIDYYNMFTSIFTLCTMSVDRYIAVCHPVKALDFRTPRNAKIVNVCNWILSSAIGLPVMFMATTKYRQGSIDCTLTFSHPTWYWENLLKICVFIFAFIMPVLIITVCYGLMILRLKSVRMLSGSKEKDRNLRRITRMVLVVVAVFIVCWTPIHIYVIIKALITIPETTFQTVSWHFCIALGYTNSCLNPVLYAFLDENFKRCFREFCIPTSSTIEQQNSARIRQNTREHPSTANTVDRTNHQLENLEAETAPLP
row,Structure (SMILES),Receptor occupancy [%]
1,CCCCCCCCCCCCCCCC(=O)NN[C@@H]1CC[C@@]2(O)[C@H]3Cc4ccc(O)c5c4[C@@]2(CCN3CC2CC2)[C@H]1O5,2
2,CC/C=C/C/C=C/C/C=C/CCCCCCCC(=O)N[C@@H]1CC[C@@]2(O)[C@H]3Cc4ccc(O)c5c4[C@@]2(CCN3CC2CC2)[C@H]1O5,95
3,CCCCCCCC/C=C/CCCCCCCC(=O)N[C@@H]1CC[C@@]2(O)[C@H]3Cc4ccc(O)c5c4[C@@]2(CCN3CC2CC2)[C@H]1O5,93
4,CC/C=C/C/C=C/C/C=C/CCCCCCCC(=O)N[C@H]1CC[C@@]2(O)[C@H]3Cc4ccc(O)c5c4[C@@]2(CCN3CC2CC2)[C@H]1O5,89
5,CC/C=C/C/C=C/C/C=C/CCCCCCCC(=O)NN[C@@H]1CC[C@@]2(O)[C@H]3Cc4ccc(O)c5c4[C@@]2(CCN3CC2CC2)[C@H]1O5,46
6,CCCCCCCCCCCCCCCCCC(=O)N[C@H]1CC[C@@]2(O)[C@H]3Cc4ccc(O)c5c4[C@@]2(CCN3CC2CC2)[C@H]1O5,42
7,CCCCCCCCCCCCCCCCCC(=O)N[C@@H]1CC[C@@]2(O)[C@H]3Cc4ccc(O)c5c4[C@@]2(CCN3CC2CC2)[C@H]1O5,48
8,CCCCC/C=C/C/C=C/CCCCCCCC(=O)N[C@H]1CC[C@@]2(O)[C@H]3Cc4ccc(O)c5c4[C@@]2(CCN3CC2CC2)[C@H]1O5,93
9,CCCCC/C=C/C/C=C/CCCCCCCC(=O)N[C@@H]1CC[C@@]2(O)[C@H]3Cc4ccc(O)c5c4[C@@]2(CCN3CC2CC2)[C@H]1O5,96
10,CCCCCCCC/C=C/CCCCCCCC(=O)N[C@H]1CC[C@@]2(O)[C@H]3Cc4ccc(O)c5c4[C@@]2(CCN3CC2CC2)[C@H]1O5,54
11,CCCCCCCCCCCCCCCC(=O)N[C@@H]1CC[C@@]2(O)[C@H]3Cc4ccc(O)c5c4[C@@]2(CCN3CC2CC2)[C@H]1O5,58
12,CCCCCCCCCCCCCCCCCC(=O)NN[C@@H]1CC[C@@]2(O)[C@H]3Cc4ccc(O)c5c4[C@@]2(CCN3CC2CC2)[C@H]1O5,4

# Target: T1, Opioid receptor (Mus musculus)
# Assay: Binding to mouse brain membranes expressed as percentage of Opioid receptors occupancy determined from difference in specific binding of [3H]dihydromorphine obtained prewashed.
# Conditions: Membrane
# Summary of the method: (§2)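 Applies to membranes washed before ligand exposure. Mouse brain membranes in Hepes buffer pH 7.4 are incubated with ligand for 30 min at 25 °C. Occupancy is taken from the reduction in specific binding of [3H]dihydromorphine (2 nM final, 20 min at 25 °C; nonspecific binding with 1 µM naltrexone) versus a ligand-free control. Mean ± SD of triplicates.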
row,Structure (SMILES),Receptor occupancy [%]
1,CC/C=C/C/C=C/C/C=C/CCCCCCCC(=O)N[C@@H]1CC[C@@]2(O)[C@H]3Cc4ccc(O)c5c4[C@@]2(CCN3CC2CC2)[C@H]1O5,85
2,CCCCCCCC/C=C/CCCCCCCC(=O)N[C@@H]1CC[C@@]2(O)[C@H]3Cc4ccc(O)c5c4[C@@]2(CCN3CC2CC2)[C@H]1O5,64
3,CC/C=C/C/C=C/C/C=C/CCCCCCCC(=O)N[C@H]1CC[C@@]2(O)[C@H]3Cc4ccc(O)c5c4[C@@]2(CCN3CC2CC2)[C@H]1O5,69
4,CCCCCCCCCCCCCCCCCC(=O)N[C@H]1CC[C@@]2(O)[C@H]3Cc4ccc(O)c5c4[C@@]2(CCN3CC2CC2)[C@H]1O5,18
5,CCCCCCCCCCCCCCCCCC(=O)N[C@@H]1CC[C@@]2(O)[C@H]3Cc4ccc(O)c5c4[C@@]2(CCN3CC2CC2)[C@H]1O5,34
6,CCCCC/C=C/C/C=C/CCCCCCCC(=O)N[C@H]1CC[C@@]2(O)[C@H]3Cc4ccc(O)c5c4[C@@]2(CCN3CC2CC2)[C@H]1O5,73
7,CCCCC/C=C/C/C=C/CCCCCCCC(=O)N[C@@H]1CC[C@@]2(O)[C@H]3Cc4ccc(O)c5c4[C@@]2(CCN3CC2CC2)[C@H]1O5,84
8,CCCCCCCC/C=C/CCCCCCCC(=O)N[C@H]1CC[C@@]2(O)[C@H]3Cc4ccc(O)c5c4[C@@]2(CCN3CC2CC2)[C@H]1O5,42
9,CCCCCCCCCCCCCCCC(=O)N[C@@H]1CC[C@@]2(O)[C@H]3Cc4ccc(O)c5c4[C@@]2(CCN3CC2CC2)[C@H]1O5,38

# Target: T1, Opioid receptor (Mus musculus)
# Assay: Binding to mouse brain membranes expressed as percentage of receptor occupancy determined from difference in specific binding of [3H]dihydromorphine obtained after 5 wash procedures.
# Conditions: Membrane
# Summary of the method: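 Ligand pretreatment of male mouse brain membranes runs 30 min at 25 °C, followed by 5 washes in Hepes buffer pH 7.4 (10 min at 37 °C each, then recentrifuged). Specific binding of 2 nM [3H]dihydromorphine (20 min at 25 °C, minus binding with 1 µM naltrexone) is compared with an identically washed ligand-free control to give percent occupancy. Triplicate, mean ± SD.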
row,Structure (SMILES),Receptor occupancy [%]
1,Oc1ccc2c3c1O[C@H]1/C(=N\N=C4/CC[C@@]5(O)[C@H]6Cc7ccc(O)c8c7[C@@]5(CCN6CC5CC5)[C@H]4O8)CC[C@@]4(O)[C@@H](C2)N(CC2CC2)CC[C@]314,-1
2,CCCCCCCCCCCCCCCC(=O)N[C@H]1CC[C@@]2(O)[C@H]3Cc4ccc(O)c5c4[C@@]2(CCN3CC2CC2)[C@H]1O5,35

# Target: T1, Opioid receptor (Mus musculus)
# Assay: as §1
# Conditions: not given
row,Structure (SMILES),Receptor occupancy [%]
1,CCCCCCCCCCCCCCCC(=O)NN[C@@H]1CC[C@@]2(O)[C@H]3Cc4ccc(O)c5c4[C@@]2(CCN3CC2CC2)[C@H]1O5,33
2,CC/C=C/C/C=C/C/C=C/CCCCCCCC(=O)N[C@@H]1CC[C@@]2(O)[C@H]3Cc4ccc(O)c5c4[C@@]2(CCN3CC2CC2)[C@H]1O5,92
3,CCCCCCCC/C=C/CCCCCCCC(=O)N[C@@H]1CC[C@@]2(O)[C@H]3Cc4ccc(O)c5c4[C@@]2(CCN3CC2CC2)[C@H]1O5,95
4,CC/C=C/C/C=C/C/C=C/CCCCCCCC(=O)N[C@H]1CC[C@@]2(O)[C@H]3Cc4ccc(O)c5c4[C@@]2(CCN3CC2CC2)[C@H]1O5,94
5,CC/C=C/C/C=C/C/C=C/CCCCCCCC(=O)NN[C@@H]1CC[C@@]2(O)[C@H]3Cc4ccc(O)c5c4[C@@]2(CCN3CC2CC2)[C@H]1O5,93
6,CCCCCCCCCCCCCCCCCC(=O)N[C@H]1CC[C@@]2(O)[C@H]3Cc4ccc(O)c5c4[C@@]2(CCN3CC2CC2)[C@H]1O5,77
7,CCCCCCCCCCCCCCCCCC(=O)N[C@@H]1CC[C@@]2(O)[C@H]3Cc4ccc(O)c5c4[C@@]2(CCN3CC2CC2)[C@H]1O5,89
8,CCCCC/C=C/C/C=C/CCCCCCCC(=O)N[C@H]1CC[C@@]2(O)[C@H]3Cc4ccc(O)c5c4[C@@]2(CCN3CC2CC2)[C@H]1O5,93
9,CCCCC/C=C/C/C=C/CCCCCCCC(=O)N[C@@H]1CC[C@@]2(O)[C@H]3Cc4ccc(O)c5c4[C@@]2(CCN3CC2CC2)[C@H]1O5,94
10,CCCCCCCC/C=C/CCCCCCCC(=O)N[C@H]1CC[C@@]2(O)[C@H]3Cc4ccc(O)c5c4[C@@]2(CCN3CC2CC2)[C@H]1O5,98
11,CCCCCCCCCCCCCCCC(=O)N[C@@H]1CC[C@@]2(O)[C@H]3Cc4ccc(O)c5c4[C@@]2(CCN3CC2CC2)[C@H]1O5,93
12,CCCCCCCCCCCCCCCCCC(=O)NN[C@@H]1CC[C@@]2(O)[C@H]3Cc4ccc(O)c5c4[C@@]2(CCN3CC2CC2)[C@H]1O5,38

# Target: T1, Opioid receptor (Mus musculus)
# Assay: Binding to mouse brain membranes expressed as percentage of Opioid receptors occupancy determined from difference in specific binding of [3H]dihydromorphine obtained after 10 wash procedures
# Conditions: Membrane
# Summary of the method: (§3)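 Male mouse brain (minus cerebellum) membranes in pH 7.4 Hepes buffer are exposed to ligand for 30 min at 25 °C, then centrifuged and washed 10 times (resuspended in Hepes, 10 min at 37 °C, recentrifuged). Pellets are labelled with 2 nM final [3H]dihydromorphine for 20 min at 25 °C; 1 µM naltrexone defines nonspecific binding. Occupancy is the loss of specific binding versus a ligand-free control treated identically, counted by scintillation. Mean ± SD of triplicates.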
row,Structure (SMILES),Receptor occupancy [%]
1,CC/C=C/C/C=C/C/C=C/CCCCCCCC(=O)N[C@@H]1CC[C@@]2(O)[C@H]3Cc4ccc(O)c5c4[C@@]2(CCN3CC2CC2)[C@H]1O5,86
2,CCCCCCCC/C=C/CCCCCCCC(=O)N[C@@H]1CC[C@@]2(O)[C@H]3Cc4ccc(O)c5c4[C@@]2(CCN3CC2CC2)[C@H]1O5,32
3,CC/C=C/C/C=C/C/C=C/CCCCCCCC(=O)N[C@H]1CC[C@@]2(O)[C@H]3Cc4ccc(O)c5c4[C@@]2(CCN3CC2CC2)[C@H]1O5,84
4,CC/C=C/C/C=C/C/C=C/CCCCCCCC(=O)NN[C@@H]1CC[C@@]2(O)[C@H]3Cc4ccc(O)c5c4[C@@]2(CCN3CC2CC2)[C@H]1O5,38
5,CCCCCCCCCCCCCCCCCC(=O)N[C@H]1CC[C@@]2(O)[C@H]3Cc4ccc(O)c5c4[C@@]2(CCN3CC2CC2)[C@H]1O5,6
6,CCCCCCCCCCCCCCCCCC(=O)N[C@@H]1CC[C@@]2(O)[C@H]3Cc4ccc(O)c5c4[C@@]2(CCN3CC2CC2)[C@H]1O5,2
7,CCCCC/C=C/C/C=C/CCCCCCCC(=O)N[C@H]1CC[C@@]2(O)[C@H]3Cc4ccc(O)c5c4[C@@]2(CCN3CC2CC2)[C@H]1O5,46
8,CCCCC/C=C/C/C=C/CCCCCCCC(=O)N[C@@H]1CC[C@@]2(O)[C@H]3Cc4ccc(O)c5c4[C@@]2(CCN3CC2CC2)[C@H]1O5,53
9,CCCCCCCC/C=C/CCCCCCCC(=O)N[C@H]1CC[C@@]2(O)[C@H]3Cc4ccc(O)c5c4[C@@]2(CCN3CC2CC2)[C@H]1O5,21
10,CCCCCCCCCCCCCCCC(=O)N[C@@H]1CC[C@@]2(O)[C@H]3Cc4ccc(O)c5c4[C@@]2(CCN3CC2CC2)[C@H]1O5,2

# Target: T1, Opioid receptor (Mus musculus)
# Assay: Binding to mouse brain membranes expressed as percentage of receptor occupancy determined from difference in specific binding of [3H]dihydromorphine obtained after 10 wash procedures.
# Conditions: Membrane
# Summary of the method: as §3
row,Structure (SMILES),Receptor occupancy [%]
1,Oc1ccc2c3c1O[C@H]1/C(=N\N=C4/CC[C@@]5(O)[C@H]6Cc7ccc(O)c8c7[C@@]5(CCN6CC5CC5)[C@H]4O8)CC[C@@]4(O)[C@@H](C2)N(CC2CC2)CC[C@]314,2
2,CCCCCCCCCCCCCCCC(=O)N[C@H]1CC[C@@]2(O)[C@H]3Cc4ccc(O)c5c4[C@@]2(CCN3CC2CC2)[C@H]1O5,3

# Target: T1, Opioid receptor (Mus musculus)
# Assay: Binding to mouse brain membranes expressed as percentage of receptor occupancy determined from difference in specific binding of [3H]dihydromorphine obtained prewashed.
# Conditions: Membrane
# Summary of the method: as §2
row,Structure (SMILES),Receptor occupancy [%]
1,CCCCCCCCCCCCCCCC(=O)N[C@H]1CC[C@@]2(O)[C@H]3Cc4ccc(O)c5c4[C@@]2(CCN3CC2CC2)[C@H]1O5,24

# Target: T1, Opioid receptor (Mus musculus)
# Assay: Binding to mouse brain membranes expressed as percentage of receptor occupancy determined from difference in specific binding of [3H]dihydromorphine obtained after 3 wash procedures.
# Conditions: Membrane
# Summary of the method: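 Mouse forebrain membranes in Hepes buffer, pH 7.4, are incubated with ligand for 30 min at 25 °C, then given 3 wash cycles, each a 10 min resuspension at 37 °C followed by centrifugation. Residual occupancy is measured with 2 nM [3H]dihydromorphine (20 min, 25 °C; nonspecific binding with 1 µM naltrexone) as the drop in specific binding relative to a washed control without ligand. Mean ± SD, triplicate.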
row,Structure (SMILES),Receptor occupancy [%]
1,Oc1ccc2c3c1O[C@H]1/C(=N\N=C4/CC[C@@]5(O)[C@H]6Cc7ccc(O)c8c7[C@@]5(CCN6CC5CC5)[C@H]4O8)CC[C@@]4(O)[C@@H](C2)N(CC2CC2)CC[C@]314,35
2,CCCCCCCCCCCCCCCC(=O)N[C@H]1CC[C@@]2(O)[C@H]3Cc4ccc(O)c5c4[C@@]2(CCN3CC2CC2)[C@H]1O5,85
3,CC(=O)N[C@@H]1CC[C@@]2(O)[C@H]3Cc4ccc(O)c5c4[C@@]2(CCN3CC2CC2)[C@H]1O5,4
4,CC(=O)N[C@H]1CC[C@@]2(O)[C@H]3Cc4ccc(O)c5c4[C@@]2(CCN3CC2CC2)[C@H]1O5,2

# — ChEMBL document CHEMBL1125274, “Persistent binding of fatty acyl derivatives of naltrexamine to opioid receptors” (J Med Chem, 1991)
